Test results: ChEMBL document CHEMBL1150415 (J Med Chem, 2008)

Experiments:
Rattus norvegicus [1] = experiment: Inhibition of PGE2 production in carrageenan-stimulated rat air pouch model at 5 mg/kg, po after 6 hrs; type: functional
Outline: (§1)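 Carrageenan was injected into a preformed air pouch 2 h after oral drug. Pouch contents were removed 6 h later and PGE2 was quantified.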

[2] = Inhibition of cytosolic phospholipase A2alpha by GLU micelle assay
Outline: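 Micellar assay with 7-hydroxycoumarinyl-γ-linolenate (GLU) substrate, presenting inhibitor and substrate to the enzyme in high-lipid micelles. Each run gives the mean of duplicate assays, and values come from at least two runs.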

[3] = Plasma concentration in collagen-induced arthritis mouse model at 100 mg/kg, po twice daily after 1.5 hrs; type: ADME, organism-based; design: dose 100 mg/kg, route oral
Mus musculus = experiment: Plasma concentration in collagen-induced arthritis mouse model at 100 mg/kg, po twice daily after 12 to 14 hrs; type: ADME, organism-based; design: dose 100 mg/kg, route oral; settings: in vivo
[4] = Ratio of AUC in Sprague-Dawley rat at 25 mg/kg, po to IC50 for TXB2 production in Sprague-Dawley rat whole blood; type: functional
Blood = experiment: Inhibition of TXB2 production in Sprague-Dawley rat whole blood; type: functional, tissue-based
Outline: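 Rat whole blood stimulated with calcium ionophore A23187 at 5 µM, with thromboxane B2 measured. Each run gives the mean of triplicate assays, and values come from at least two runs.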

Rattus norvegicus [5] = experiment: Inhibition of carrageenan-induced paw edema in po dosed Sprague-Dawley rat administered 2 hrs before carrageenan challenge; type: functional
Rattus norvegicus [6] = experiment: Inhibition of PGE2 production in carrageenan-stimulated orally dosed rat air pouch model after 6 hrs; type: functional; settings: po; outline: as §1

With `O=C(O)c1ccc(OCCc2c(CCNS(=O)(=O)Cc3ccc(Cl)c(Cl)c3)n(C(c3ccccc3)c3ccccc3)c3ccc(Cl)cc23)cc1` [ECOPLADIB] the inhibition in vivo at 5 mg/kg (Rattus norvegicus [1]) was under 10%, the IC50 [2] was 150 nM and the concentration at 1.5 h [3] was 4080 ng/mL. It also gave a Cp (Mus musculus) of 531 ng/mL, a Ratio [4] of 18 h and an IC50 (Blood) of 160 nM. It also gave an ED50 (Rattus norvegicus [5]) of 40 mg/kg and an ED50 (Rattus norvegicus [6]) of 10 mg/kg.
